Source: paper PMC8453771 (Journal of Clinical Pharmacology, 2021)
Like-named read-outs stand apart in the source and are kept apart here.

Columns and labels:
[1] = primary metabolites in plasma; cited from earlier work
UGT1A9 [2] = conditions: in vitro; cited from earlier work
UGT2B7 and UGT2B4 = conditions: in vitro; cited from earlier work
[3] = coadministration of mefenamic acid; PBPK modeling; cited from earlier work
[4] = type: in vivo, human
Method in brief: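 Pooled noncompartmental data from 17 phase 1 studies in healthy subjects, fasted or light meal, no co-administered drugs; solution, suspension or tablet, 0.5–300 mg. Single dose: AUCinf; multiple dose: steady-state AUCtau (tau 24 h), day-1 Cmax.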

[5] = coadministration of rifampin; cited from earlier work
UGT1A9 [6] = assay: UGT1A9 genotype analysis of ertugliflozin AUC pooled from phase 1 studies; type: in vivo, human; conditions: for Predicted mean (90% CI) ertugliflozin AUC: Wild type, fasted
Method in brief: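 AUC pooled from 20 phase 1 studies of fasted oral tablets in genotyped healthy subjects. Linear AUC-versus-dose model as for dose proportionality. Three UGT1A9 variants (*1b homozygous/heterozygous, -2152 heterozygous, *3 heterozygous) entered together as categorical covariates on slope, giving fold change versus wild type for all alleles.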

[7] = cited from earlier work
[8] = 5-mg tablet, fasted state, full model bootstrap

CCOc1ccc(Cc2cc([C@]34OC[C@](CO)(O3)[C@@H](O)[C@H](O[C@@H]3O[C@H](C(=O)O)[C@@H](O)[C@H](O)[C@H]3O)[C@H]4O)ccc2Cl)cc1 [ertugliflozin‐3‐O‐β‐glucuronide]
pharmacological activity of metabolite [1]: pharmacologically inactive

ertugliflozin‐2‐O‐β‐glucuronide
pharmacological activity of metabolite [1]: pharmacologically inactive

CCOc1ccc(Cc2cc([C@]34OC[C@](CO)(O3)[C@@H](O)[C@H](O)[C@H]4O)ccc2Cl)cc1 [ertugliflozin]
share of glucuronide metabolite formation catalyzed by UGT1A9 (UGT1A9 [2]): 81% | share of ertugliflozin glucuronidation by UGT2B7 and UGT2B4 (UGT2B7 and UGT2B4): 19% | increase in ertugliflozin AUC [3]: ~1.5 fold | predicted mean AUC [4, 8]: 437 ng·h/mL | predicted mean Cmax [4, 8]: 88.7 ng/mL | predicted mean AUC ([4]; 15-mg tablet, fasted state, full model bootstrap): 1380 ng·h/mL | AUC higher versus the tablet form ([4]; administered as a solution): 16% | Cmax lower versus the tablet form ([4]; administered as a solution): 18% | AUC lower relative to fasting administration ([4]; administered with a light meal): 10% | Cmax lower relative to fasting administration ([4]; administered with a light meal): 46% | AUC intercept, Estimate (RSE, %) ([4]; base model): –26.5 (28.8) ng·h/mL | AUC slope, Estimate (RSE, %) ([4]; base model, AUC as linear function of dose): 93.2 (1.50) ng·h/mL/mg | Cmax slope, Estimate (RSE, %) ([4]; base model, Cmax as linear function of dose): 16.2 (2.20) ng/mL/mg | relationship of AUC and Cmax to dose ([4]; dose range 0.5 to 300 mg, healthy subjects): dose‐proportional | AUC intercept, Estimate (RSE, %) ([4]; full model): –33.7 (33.2) ng·h/mL | Solution covariate: fold change in AUC slope vs tablet, Estimate (RSE, %) ([4]; full model): 1.16 (6.35) | Solution covariate: fold change in Cmax slope vs tablet, Estimate (RSE, %) ([4]; full model): 0.821 (7.08) | Suspension covariate: fold change in AUC slope vs tablet, Estimate (RSE, %) ([4]; full model): 1.04 (3.44) | Suspension covariate: fold change in Cmax slope vs tablet, Estimate (RSE, %) ([4]; full model): 0.897 (4.77) | effect of suspension formulation on AUC or Cmax relative to tablet ([4]; full model): did not have a significant effect | AUC slope, Estimate (RSE, %) ([4]; full model, tablet, fasted): 94.1 (1.76) ng·h/mL/mg | Cmax slope, Estimate (RSE, %) ([4]; full model, tablet, fasted): 17.7 (1.92) ng/mL/mg | reduction in ertugliflozin AUC [5]: ~39% | decrease in AUC compared with wild-type UGT1A9 (UGT1A9 [6]; UGT1A9-2152 heterozygous and UGT1A9*1b heterozygous variants combined): 7.3% | combined effect on AUC (fold vs wild type) (UGT1A9 [6]; UGT1A9-2152 heterozygous and UGT1A9*1b heterozygous variants, 0.988 × 0.938): 0.927 | Predicted mean (90% CI) ertugliflozin AUC (UGT1A9 [6]; 5 mg tablet): 436 ng·h/mL | Predicted mean (90% CI) ertugliflozin AUC (UGT1A9 [6]; 15 mg tablet): 1410 ng·h/mL | AUC intercept, Estimate (RSE, %) (UGT1A9 [6]; base model): –63.9 (16.3) ng·h/mL | AUC slope, Estimate (RSE, %) (UGT1A9 [6]; base model): 96.7 (1.89) ng·h/mL/mg | AUC intercept, Estimate (RSE, %) (UGT1A9 [6]; full model): –50.1 (22.8) ng·h/mL | effect of UGT1A9-2152 heterozygous variant on AUC (UGT1A9 [6]; full model, 95%CI included 1): did not have a significant effect | AUC slope, Estimate (RSE, %) (UGT1A9 [6]; full model, UGT1A9 wild-type subjects): 97.1 (3.25) ng·h/mL/mg | clinical relevance of UGT1A9 genotype effect on ertugliflozin exposure (UGT1A9 [6]; healthy subjects): did not have any clinically meaningful effects | effect of high-fat meal on ertugliflozin AUC ([7]; 15-mg commercial tablet): no meaningful effect | effect on ertugliflozin exposure of administration with food [7]: No clinically meaningful effect | share of ertugliflozin biotransformation accounted for by glucuronidation [7]: ~90% | administered dose recovered in urine and feces as unchanged ertugliflozin ([7]; mass-balance study in humans): ~35% | median time to maximum plasma concentrations (Tmax) ([7]; multiple doses, fed): 2.0 h | median time to maximum plasma concentrations (Tmax) ([7]; single doses, fasted): 1.0 h
